# Experimental data from ChEMBL document CHEMBL1140069, “In vitro antifungal activity of polyfunctionalized 2-(hetero)arylquinolines prepared through imino Diels-Alder reactions” (2008).
# Assays:
# Type in all cases: functional
# Cryptococcus neoformans [1] = experiment: Antimicrobial activity against Cryptococcus neoformans IM 972724 isolate at 12.5 ug/ml after 48 hrs
# Outline: (§1)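 Clinical Cryptococcus isolates kept on Sabouraud-dextrose agar slopes; inoculum 1–5 × 10³ CFU/mL. Quinoline DMSO stocks were diluted in RPMI-1640 to final 100–6.25 µg/mL, with DMSO ≤2%. An equal volume of inoculum was added (200 µL per well). Run in triplicate.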
# Cryptococcus neoformans [2] = experiment: Antifungal activity against Cryptococcus neoformans ATCC 32264 after 48 hrs by broth microdilution technique; details: ATCC 32264, 48 h
# Outline: (§2)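 CLSI broth microdilution: M-27 A2 for yeasts and M-38 A for filamentous fungi. Medium is RPMI-1640 buffered to pH 7.0 with MOPS. Compound is diluted twofold from 250 to 0.98, final DMSO ≤2%. Inoculum is 1–5 × 10³ CFU/mL. Plates are incubated at 35 °C in a moist, dark chamber and read visually at 48 h. MIC100 is the lowest concentration giving total growth inhibition versus drug-free control.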
# Cryptococcus neoformans [3] = experiment: Antimicrobial activity against Cryptococcus neoformans IM 972751 isolate at 6.25 ug/ml after 48 hrs; outline: as §1
# Candida albicans [4] = experiment: Antimicrobial activity against Candida albicans ATCC 10231 at 50 ug/ml after 24 hrs; details: ATCC 10231, 24 h
# Outline: (§3)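 Growth-inhibition microplate test. Strains are grown on Sabouraud-chloramphenicol agar for 48 h at 30 °C, and inoculum is added to RPMI-1640 containing compound at a final 100–6.25, with DMSO ≤2%. Each strain has a growth control (same DMSO, no compound) and a sterility control.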
# Cryptococcus neoformans [5] = experiment: Antimicrobial activity against Cryptococcus neoformans IM 961951 isolate at 12.5 ug/ml after 48 hrs
# Outline: (§4)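 Percent growth inhibition in 96-well microplates. Compound stocks in DMSO (≤2%) were diluted in RPMI-1640 to final 100–6.25 µg/mL, and 100 µL inoculum was added (final 200 µL). Controls were a growth well (inoculum with matching DMSO, no compound) and a sterility well (no inoculum). Inhibition was calculated against growth and sterility wells.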
# Cryptococcus neoformans [6] = experiment: Antimicrobial activity against Cryptococcus neoformans IM 00319 isolate at 25 ug/ml after 48 hrs; outline: as §4
# Candida albicans [7] = experiment: Antifungal activity against Candida albicans ATCC 10231 after 48 hrs by broth microdilution technique; details: ATCC 10231, 48 h; outline: as §2
# Cryptococcus neoformans [8] = experiment: Antimicrobial activity against Cryptococcus neoformans IM 042074 isolate at 25 ug/ml after 48 hrs; outline: as §4
# Cryptococcus neoformans [9] = experiment: Antimicrobial activity against Cryptococcus neoformans IM 031631 isolate at 25 ug/ml after 48 hrs; outline: as §4
# Cryptococcus neoformans [10] = experiment: Antimicrobial activity against Cryptococcus neoformans IM 031631 isolate at 100 ug/ml after 48 hrs; outline: as §4
# Candida albicans [11] = experiment: Antimicrobial activity against Candida albicans ATCC 10231 at 12.5 ug/ml after 24 hrs; details: ATCC 10231, 24 h; outline: as §3
# Aspergillus niger = experiment: Antifungal activity against Aspergillus niger ATCC 9029 after 48 hrs by broth microdilution technique; details: ATCC 9029, 48 h; outline: as §2
# Cryptococcus neoformans [12] = experiment: Antimicrobial activity against Cryptococcus neoformans IM 972751 isolate at 50 ug/ml after 48 hrs; outline: as §1
# Cryptococcus neoformans [13] = experiment: Antimicrobial activity against Cryptococcus neoformans IM 031631 isolate at 6.25 ug/ml after 48 hrs; outline: as §4
# Aspergillus fumigatus = experiment: Antifungal activity against Aspergillus fumigatus ATTC 26934 after 48 hrs by broth microdilution technique; outline: as §2
# Candida albicans [14] = experiment: Antimicrobial activity against Candida albicans ATCC 10231 at 6.25 ug/ml after 24 hrs; details: ATCC 10231, 24 h; outline: as §3
# Cryptococcus neoformans [15] = experiment: Antimicrobial activity against Cryptococcus neoformans IM 031706 isolate at 25 ug/ml after 48 hrs; outline: as §4
# Cryptococcus neoformans [16] = experiment: Antimicrobial activity against Cryptococcus neoformans IM 961951 isolate at 50 ug/ml after 48 hrs; outline: as §1
# Cryptococcus neoformans [17] = experiment: Antimicrobial activity against Cryptococcus neoformans IM 031706 isolate at 6.25 ug/ml after 48 hrs; outline: as §4
# Cryptococcus neoformans [18] = experiment: Antimicrobial activity against Cryptococcus neoformans IM 972751 isolate at 100 ug/ml after 48 hrs; outline: as §1
# Trichophyton rubrum = experiment: Antifungal activity against Trichophyton rubrum C110 after 48 hrs by broth microdilution technique; details: read-out: MIC; outline: as §2
# Cryptococcus neoformans [19] = experiment: Antimicrobial activity against Cryptococcus neoformans IM 052470 isolate at 12.5 ug/ml after 48 hrs; outline: as §4
# Cryptococcus neoformans [20] = experiment: Antimicrobial activity against Cryptococcus neoformans ATCC 32264 at 12.5 ug/ml after 48 hrs; details: ATCC 32264, 48 h; outline: as §4
# Cryptococcus neoformans [21] = experiment: Antimicrobial activity against Cryptococcus neoformans IM 983040 isolate at 25 ug/ml after 48 hrs; outline: as §1
# Cryptococcus neoformans [22] = experiment: Antimicrobial activity against Cryptococcus neoformans ATCC 32264 at 100 ug/ml after 48 hrs; details: ATCC 32264, 48 h; outline: as §4
# Cryptococcus neoformans [23] = experiment: Antimicrobial activity against Cryptococcus neoformans IM 00319 isolate at 100 ug/ml after 48 hrs; outline: as §4
# Cryptococcus neoformans [24] = experiment: Antimicrobial activity against Cryptococcus neoformans IM 961951 isolate at 6.25 ug/ml after 48 hrs; outline: as §1
# Cryptococcus neoformans [25] = experiment: Antimicrobial activity against Cryptococcus neoformans IM 00319 isolate at 12.5 ug/ml after 48 hrs; outline: as §4
# Cryptococcus neoformans [26] = experiment: Antimicrobial activity against Cryptococcus neoformans IM 042074 isolate at 12.5 ug/ml after 48 hrs; outline: as §4
# Cryptococcus neoformans [27] = experiment: Antimicrobial activity against Cryptococcus neoformans IM 972751 isolate at 12.5 ug/ml after 48 hrs; outline: as §1
# Candida albicans [28] = experiment: Antimicrobial activity against Candida albicans ATCC 10231 at 25 ug/ml after 24 hrs; details: ATCC 10231, 24 h; outline: as §3
# Cryptococcus neoformans [29] = experiment: Antimicrobial activity against Cryptococcus neoformans IM 983036 isolate at 100 ug/ml after 48 hrs; outline: as §1
# Cryptococcus neoformans [30] = experiment: Antimicrobial activity against Cryptococcus neoformans IM 983036 isolate at 12.5 ug/ml after 48 hrs; outline: as §1
# Cryptococcus neoformans [31] = experiment: Antimicrobial activity against Cryptococcus neoformans IM 961951 isolate at 25 ug/ml after 48 hrs; outline: as §1
# Cryptococcus neoformans [32] = experiment: Antimicrobial activity against Cryptococcus neoformans IM 972724 isolate at 50 ug/ml after 48 hrs; outline: as §1
# Cryptococcus neoformans [33] = experiment: Antimicrobial activity against Cryptococcus neoformans ATCC 32264 at 6.25 ug/ml after 48 hrs; details: ATCC 32264, 48 h; outline: as §4
# Saccharomyces cerevisiae = experiment: Antifungal activity against Saccharomyces cerevisiae ATCC 9763 after 48 hrs by broth microdilution technique; details: ATCC 9763, 48 h; outline: as §2
# Cryptococcus neoformans [34] = experiment: Antimicrobial activity against Cryptococcus neoformans ATCC 32264 at 50 ug/ml after 48 hrs; details: ATCC 32264, 48 h; outline: as §4
# Cryptococcus neoformans [35] = experiment: Antimicrobial activity against Cryptococcus neoformans IM 031631 isolate at 50 ug/ml after 48 hrs; outline: as §4
# Cryptococcus neoformans [36] = experiment: Antimicrobial activity against Cryptococcus neoformans IM 00319 isolate at 6.25 ug/ml after 48 hrs; outline: as §4
# Cryptococcus neoformans [37] = experiment: Antimicrobial activity against Cryptococcus neoformans IM 972724 isolate at 25 ug/ml after 48 hrs; outline: as §1
# Cryptococcus neoformans [38] = experiment: Antimicrobial activity against Cryptococcus neoformans IM 052470 isolate at 50 ug/ml after 48 hrs; outline: as §4
# Aspergillus flavus = experiment: Antifungal activity against Aspergillus flavus ATCC 9170 after 48 hrs by broth microdilution technique; details: ATCC 9170, 48 h; outline: as §2
compound,measurement,setting,value
Cc1cc(-c2ccncc2)nc2ccccc12,inhibition at 12.5 µg/mL,Cryptococcus neoformans [1],0%
same,MIC,Cryptococcus neoformans [2],25 µg/mL
same,inhibition at 6.25 µg/mL,Cryptococcus neoformans [3],0%
same,inhibition at 50 µg/mL,Candida albicans [4],73%
same,inhibition at 12.5 µg/mL,Cryptococcus neoformans [5],34%
same,inhibition at 25 µg/mL,Cryptococcus neoformans [6],52%
same,MIC,Candida albicans [7],100 µg/mL
same,inhibition at 25 µg/mL,Cryptococcus neoformans [8],87%
same,inhibition at 25 µg/mL,Cryptococcus neoformans [9],57%
same,inhibition at 100 µg/mL,Cryptococcus neoformans [10],100%
same,inhibition at 12.5 µg/mL,Candida albicans [11],41%
same,MIC,Aspergillus niger,200 µg/mL
same,inhibition at 50 µg/mL,Cryptococcus neoformans [12],20%
same,inhibition at 6.25 µg/mL,Cryptococcus neoformans [13],12%
same,MIC,Aspergillus fumigatus,50 µg/mL
same,inhibition at 6.25 µg/mL,Candida albicans [14],19%
same,inhibition at 25 µg/mL,Cryptococcus neoformans [15],57%
same,inhibition at 50 µg/mL,Cryptococcus neoformans [16],89%
same,inhibition at 6.25 µg/mL,Cryptococcus neoformans [17],21%
same,inhibition at 100 µg/mL,Cryptococcus neoformans [18],98%
same,MIC,Trichophyton rubrum,25 µg/mL
same,inhibition at 12.5 µg/mL,Cryptococcus neoformans [19],24%
same,inhibition at 12.5 µg/mL,Cryptococcus neoformans [20],90.5%
same,inhibition at 25 µg/mL,Cryptococcus neoformans [21],12%
same,inhibition at 100 µg/mL,Cryptococcus neoformans [22],100%
same,inhibition at 100 µg/mL,Cryptococcus neoformans [23],92%
same,inhibition at 6.25 µg/mL,Cryptococcus neoformans [24],4%
same,inhibition at 12.5 µg/mL,Cryptococcus neoformans [25],32%
same,inhibition at 12.5 µg/mL,Cryptococcus neoformans [26],76%
same,inhibition at 12.5 µg/mL,Cryptococcus neoformans [27],0%
same,inhibition at 25 µg/mL,Candida albicans [28],63%
same,inhibition at 100 µg/mL,Cryptococcus neoformans [29],79%
same,inhibition at 12.5 µg/mL,Cryptococcus neoformans [30],20%
same,inhibition at 25 µg/mL,Cryptococcus neoformans [31],78%
same,inhibition at 50 µg/mL,Cryptococcus neoformans [32],23%
same,inhibition at 6.25 µg/mL,Cryptococcus neoformans [33],83%
same,MIC,Saccharomyces cerevisiae,50 µg/mL
same,inhibition at 50 µg/mL,Cryptococcus neoformans [34],100%
same,inhibition at 50 µg/mL,Cryptococcus neoformans [35],75%
same,inhibition at 6.25 µg/mL,Cryptococcus neoformans [36],12%
same,inhibition at 25 µg/mL,Cryptococcus neoformans [37],8%
same,inhibition at 50 µg/mL,Cryptococcus neoformans [38],75%
same,MIC,Aspergillus flavus,100 µg/mL
c1ccc(-c2ccc3ccccc3n2)cc1 [2-PHENYLQUINOLINE],inhibition at 12.5 µg/mL,Cryptococcus neoformans [1],13%
same,MIC,Cryptococcus neoformans [2],31.2 µg/mL
same,inhibition at 6.25 µg/mL,Cryptococcus neoformans [3],0%
same,inhibition at 50 µg/mL,Candida albicans [4],0%
same,inhibition at 12.5 µg/mL,Cryptococcus neoformans [5],0%
same,inhibition at 25 µg/mL,Cryptococcus neoformans [6],14%
same,MIC,Candida albicans [7],250 µg/mL
same,inhibition at 25 µg/mL,Cryptococcus neoformans [8],33%
same,inhibition at 25 µg/mL,Cryptococcus neoformans [9],15%
same,inhibition at 100 µg/mL,Cryptococcus neoformans [10],74%
same,inhibition at 12.5 µg/mL,Candida albicans [11],0%
same,MIC,Aspergillus niger,> 250 µg/mL
same,inhibition at 50 µg/mL,Cryptococcus neoformans [12],54%
same,inhibition at 6.25 µg/mL,Cryptococcus neoformans [13],0%
same,MIC,Aspergillus fumigatus,> 250 µg/mL
same,inhibition at 6.25 µg/mL,Candida albicans [14],0%
same,inhibition at 25 µg/mL,Cryptococcus neoformans [15],17%
same,inhibition at 50 µg/mL,Cryptococcus neoformans [16],32%
same,inhibition at 6.25 µg/mL,Cryptococcus neoformans [17],0%
same,inhibition at 100 µg/mL,Cryptococcus neoformans [18],83%
same,MIC,Trichophyton rubrum,25 µg/mL
same,inhibition at 12.5 µg/mL,Cryptococcus neoformans [19],21%
same,inhibition at 12.5 µg/mL,Cryptococcus neoformans [20],32%
same,inhibition at 25 µg/mL,Cryptococcus neoformans [21],13%
same,inhibition at 100 µg/mL,Cryptococcus neoformans [22],100%
same,inhibition at 100 µg/mL,Cryptococcus neoformans [23],47%
same,inhibition at 6.25 µg/mL,Cryptococcus neoformans [24],0%
same,inhibition at 12.5 µg/mL,Cryptococcus neoformans [25],0%
same,inhibition at 12.5 µg/mL,Cryptococcus neoformans [26],7%
same,inhibition at 12.5 µg/mL,Cryptococcus neoformans [27],0%
same,inhibition at 25 µg/mL,Candida albicans [28],0%
same,inhibition at 100 µg/mL,Cryptococcus neoformans [29],32%
same,inhibition at 12.5 µg/mL,Cryptococcus neoformans [30],0%
same,inhibition at 25 µg/mL,Cryptococcus neoformans [31],10%
same,inhibition at 50 µg/mL,Cryptococcus neoformans [32],87%
same,inhibition at 6.25 µg/mL,Cryptococcus neoformans [33],0%
same,MIC,Saccharomyces cerevisiae,125 µg/mL
same,inhibition at 50 µg/mL,Cryptococcus neoformans [34],100%
same,inhibition at 50 µg/mL,Cryptococcus neoformans [35],34%
same,inhibition at 6.25 µg/mL,Cryptococcus neoformans [36],0%
same,inhibition at 25 µg/mL,Cryptococcus neoformans [37],35%
same,inhibition at 50 µg/mL,Cryptococcus neoformans [38],76%
same,MIC,Aspergillus flavus,> 250 µg/mL
